The source of these data is ChEMBL document CHEMBL2413013, “Triplex-forming ability of oligonucleotides containing 1-aryl-1,2,3-triazole nucleobases linked via a two atom-length spacer” (Bioorg Med Chem, 2013).

A short description of assay [1]: Binding affinity to hairpin double stranded DNA GC base pair in sodium cacodylate buffer at pH 6.8 assessed as triplex-forming ability measuring melting temperature after by UV melting experiment. In outline: (§1)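 TFO and hairpin dsDNA target, each strand at 1.89 μM final, in 10 mM sodium cacodylate (pH 6.8) with 100 mM KCl and 50 mM MgCl₂. Annealed in boiling water, then cooled slowly to 5 °C. Melting was followed at 260 nm from 5 to 90 °C at 0.5 °C/min. Tm was taken by the two-point average method, mean of three independent runs.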

The nature of assay [2]: Binding affinity to hairpin double stranded DNA CG base pair in sodium cacodylate buffer at pH 6.8 assessed as triplex-forming ability measuring melting temperature after by UV melting experiment. An outline of the steps: as §1
Assay [3] can be described thus: Binding affinity to hairpin double stranded DNA TA base pair in sodium cacodylate buffer at pH 6.8 assessed as triplex-forming ability measuring melting temperature after by UV melting experiment. In outline: as §1
Assay [4] in a line: Binding affinity to hairpin double stranded DNA AT base pair in sodium cacodylate buffer at pH 6.8 assessed as triplex-forming ability measuring melting temperature after by UV melting experiment. An outline of the steps:
as §1

As to `Cc1cn([C@H]2C[C@H](O[PH](OCCC#N)(OC[C@H]3O[C@@H](n4cc(C)c(=O)[nH]c4=O)C[C@@H]3O[PH](OCCC#N)(OC[C@H]3O[C@@H](n4cc(C)c(=O)[nH]c4=O)C[C@@H]3O[PH](OCCC#N)(OC[C@H]3O[C@@H](n4cc(C)c(=O)[nH]c4=O)C[C@@H]3O[PH](OCCC#N)(OC[C@H]3O[C@@H](n4cc(C)c(=O)[nH]c4=O)C[C@@H]3O[PH](OCCC#N)(OC(C)[C@H]3O[C@@H](n4ccc(N)nc4=O)C[C@@H]3O[PH](OCCC#N)(OC[C@H]3O[C@@H](n4cc(C)c(=O)[nH]c4=O)C[C@@H]3O[PH](OCCC#N)(OC[C@H]3O[C@@H](CCc4cn(-c5cc(NC(N)=O)cc(NC(N)=O)c5)nn4)C[C@@H]3OP(=O)(O)OC[C@H]3O[C@@H](n4cc(C)c(=O)[nH]c4=O)C[C@@H]3O[PH](OCCC#N)(OC(C)[C@H]3O[C@@H](n4ccc(N)nc4=O)C[C@@H]3O[PH](OCCC#N)(OC[C@H]3O[C@@H](n4cc(C)c(=O)[nH]c4=O)C[C@@H]3O[PH](OCCC#N)(OC(C)[C@H]3O[C@@H](n4ccc(N)nc4=O)C[C@@H]3O[PH](OCCC#N)(OC[C@H]3O[C@@H](n4cc(C)c(=O)[nH]c4=O)C[C@@H]3O[PH](OCCC#N)(OC(C)[C@H]3O[C@@H](n4ccc(N)nc4=O)C[C@@H]3O[PH](OCCC#N)(OC[C@H]3O[C@@H](n4cc(C)c(=O)[nH]c4=O)C[C@@H]3O)N(C(C)C)C(C)C)N(C(C)C)C(C)C)N(C(C)C)C(C)C)N(C(C)C)C(C)C)N(C(C)C)C(C)C)N(C(C)C)C(C)C)N(C(C)C)C(C)C)N(C(C)C)C(C)C)N(C(C)C)C(C)C)N(C(C)C)C(C)C)N(C(C)C)C(C)C)N(C(C)C)C(C)C)N(C(C)C)C(C)C)[C@@H](CO)O2)c(=O)[nH]c1=O` (stereo not given in full), the Tm in assay [1] was found to be 23 °C; in assay [2], 27 °C; in assay [3] it was 27 °C; in assay [4], 22 °C.

`CC(=O)N1CCCc2ccc(-n3cc(CC[C@H]4C[C@H](OP(=O)(O)OC[C@H]5O[C@@H](n6cc(C)c(=O)[nH]c6=O)C[C@@H]5O[PH](OCCC#N)(OC(C)[C@H]5O[C@@H](n6ccc(N)nc6=O)C[C@@H]5O[PH](OCCC#N)(OC[C@H]5O[C@@H](n6cc(C)c(=O)[nH]c6=O)C[C@@H]5O[PH](OCCC#N)(OC(C)[C@H]5O[C@@H](n6ccc(N)nc6=O)C[C@@H]5O[PH](OCCC#N)(OC[C@H]5O[C@@H](n6cc(C)c(=O)[nH]c6=O)C[C@@H]5O[PH](OCCC#N)(OC(C)[C@H]5O[C@@H](n6ccc(N)nc6=O)C[C@@H]5O[PH](OCCC#N)(OC[C@H]5O[C@@H](n6cc(C)c(=O)[nH]c6=O)C[C@@H]5O)N(C(C)C)C(C)C)N(C(C)C)C(C)C)N(C(C)C)C(C)C)N(C(C)C)C(C)C)N(C(C)C)C(C)C)N(C(C)C)C(C)C)[C@@H](CO[PH](OCCC#N)(O[C@H]5C[C@H](n6cc(C)c(=O)[nH]c6=O)O[C@@H]5CO[PH](OCCC#N)(O[C@H]5C[C@H](n6ccc(N)nc6=O)O[C@@H]5C(C)O[PH](OCCC#N)(O[C@H]5C[C@H](n6cc(C)c(=O)[nH]c6=O)O[C@@H]5CO[PH](OCCC#N)(O[C@H]5C[C@H](n6cc(C)c(=O)[nH]c6=O)O[C@@H]5CO[PH](OCCC#N)(O[C@H]5C[C@H](n6cc(C)c(=O)[nH]c6=O)O[C@@H]5CO[PH](OCCC#N)(O[C@H]5C[C@H](n6cc(C)c(=O)[nH]c6=O)O[C@@H]5CO[PH](OCCC#N)(O[C@H]5C[C@H](n6cc(C)c(=O)[nH]c6=O)O[C@@H]5CO)N(C(C)C)C(C)C)N(C(C)C)C(C)C)N(C(C)C)C(C)C)N(C(C)C)C(C)C)N(C(C)C)C(C)C)N(C(C)C)C(C)C)N(C(C)C)C(C)C)O4)nn3)cc21` (stereo not given in full): the Tm in assay [1] is 21 °C; in assay [2] it was 26 °C; in assay [3], 27 °C; in assay [4] it was 21 °C.

As for `Cc1cn([C@H]2C[C@H](O[PH](OCCC#N)(OC[C@H]3O[C@@H](n4cc(C)c(=O)[nH]c4=O)C[C@@H]3O[PH](OCCC#N)(OC[C@H]3O[C@@H](n4cc(C)c(=O)[nH]c4=O)C[C@@H]3O[PH](OCCC#N)(OC[C@H]3O[C@@H](n4cc(C)c(=O)[nH]c4=O)C[C@@H]3O[PH](OCCC#N)(OC[C@H]3O[C@@H](n4cc(C)c(=O)[nH]c4=O)C[C@@H]3O[PH](OCCC#N)(OC(C)[C@H]3O[C@@H](n4ccc(N)nc4=O)C[C@@H]3O[PH](OCCC#N)(OC[C@H]3O[C@@H](n4cc(C)c(=O)[nH]c4=O)C[C@@H]3O[PH](OCCC#N)(OC[C@H]3O[C@@H](CCc4cn(-c5ccccc5O)nn4)C[C@@H]3OP(=O)(O)OC[C@H]3O[C@@H](n4cc(C)c(=O)[nH]c4=O)C[C@@H]3O[PH](OCCC#N)(OC(C)[C@H]3O[C@@H](n4ccc(N)nc4=O)C[C@@H]3O[PH](OCCC#N)(OC[C@H]3O[C@@H](n4cc(C)c(=O)[nH]c4=O)C[C@@H]3O[PH](OCCC#N)(OC(C)[C@H]3O[C@@H](n4ccc(N)nc4=O)C[C@@H]3O[PH](OCCC#N)(OC[C@H]3O[C@@H](n4cc(C)c(=O)[nH]c4=O)C[C@@H]3O[PH](OCCC#N)(OC(C)[C@H]3O[C@@H](n4ccc(N)nc4=O)C[C@@H]3O[PH](OCCC#N)(OC[C@H]3O[C@@H](n4cc(C)c(=O)[nH]c4=O)C[C@@H]3O)N(C(C)C)C(C)C)N(C(C)C)C(C)C)N(C(C)C)C(C)C)N(C(C)C)C(C)C)N(C(C)C)C(C)C)N(C(C)C)C(C)C)N(C(C)C)C(C)C)N(C(C)C)C(C)C)N(C(C)C)C(C)C)N(C(C)C)C(C)C)N(C(C)C)C(C)C)N(C(C)C)C(C)C)N(C(C)C)C(C)C)[C@@H](CO)O2)c(=O)[nH]c1=O` (stereo not given in full), the Tm in assay [1] came to 19 °C; in assay [2] it was 22 °C; in assay [3], 18 °C; in assay [4], 20 °C.

For the molecule `Cc1cn([C@H]2C[C@H](O[PH](OCCC#N)(OC[C@H]3O[C@@H](n4cc(C)c(=O)[nH]c4=O)C[C@@H]3O[PH](OCCC#N)(OC[C@H]3O[C@@H](n4cc(C)c(=O)[nH]c4=O)C[C@@H]3O[PH](OCCC#N)(OC[C@H]3O[C@@H](n4cc(C)c(=O)[nH]c4=O)C[C@@H]3O[PH](OCCC#N)(OC[C@H]3O[C@@H](n4cc(C)c(=O)[nH]c4=O)C[C@@H]3O[PH](OCCC#N)(OC(C)[C@H]3O[C@@H](n4ccc(N)nc4=O)C[C@@H]3O[PH](OCCC#N)(OC[C@H]3O[C@@H](n4cc(C)c(=O)[nH]c4=O)C[C@@H]3O[PH](OCCC#N)(OC[C@H]3O[C@@H](CCc4cn(-c5ccc(CO)cc5)nn4)C[C@@H]3OP(=O)(O)OC[C@H]3O[C@@H](n4cc(C)c(=O)[nH]c4=O)C[C@@H]3O[PH](OCCC#N)(OC(C)[C@H]3O[C@@H](n4ccc(N)nc4=O)C[C@@H]3O[PH](OCCC#N)(OC[C@H]3O[C@@H](n4cc(C)c(=O)[nH]c4=O)C[C@@H]3O[PH](OCCC#N)(OC(C)[C@H]3O[C@@H](n4ccc(N)nc4=O)C[C@@H]3O[PH](OCCC#N)(OC[C@H]3O[C@@H](n4cc(C)c(=O)[nH]c4=O)C[C@@H]3O[PH](OCCC#N)(OC(C)[C@H]3O[C@@H](n4ccc(N)nc4=O)C[C@@H]3O[PH](OCCC#N)(OC[C@H]3O[C@@H](n4cc(C)c(=O)[nH]c4=O)C[C@@H]3O)N(C(C)C)C(C)C)N(C(C)C)C(C)C)N(C(C)C)C(C)C)N(C(C)C)C(C)C)N(C(C)C)C(C)C)N(C(C)C)C(C)C)N(C(C)C)C(C)C)N(C(C)C)C(C)C)N(C(C)C)C(C)C)N(C(C)C)C(C)C)N(C(C)C)C(C)C)N(C(C)C)C(C)C)N(C(C)C)C(C)C)[C@@H](CO)O2)c(=O)[nH]c1=O` (stereo not given in full), the Tm in assay [1] was determined as 19 °C; in assay [2], 23 °C; in assay [3] it was 22 °C; in assay [4], 19 °C.

For the molecule `Cc1cn([C@H]2C[C@H](O[PH](OCCC#N)(OC[C@H]3O[C@@H](n4cc(C)c(=O)[nH]c4=O)C[C@@H]3O[PH](OCCC#N)(OC[C@H]3O[C@@H](n4cc(C)c(=O)[nH]c4=O)C[C@@H]3O[PH](OCCC#N)(OC[C@H]3O[C@@H](n4cc(C)c(=O)[nH]c4=O)C[C@@H]3O[PH](OCCC#N)(OC[C@H]3O[C@@H](n4cc(C)c(=O)[nH]c4=O)C[C@@H]3O[PH](OCCC#N)(OC(C)[C@H]3O[C@@H](n4ccc(N)nc4=O)C[C@@H]3O[PH](OCCC#N)(OC[C@H]3O[C@@H](n4cc(C)c(=O)[nH]c4=O)C[C@@H]3O[PH](OCCC#N)(OC[C@H]3O[C@@H](OCc4cn(-c5cccc(NC(N)=O)c5)nn4)C[C@@H]3OP(=O)(O)OC[C@H]3O[C@@H](n4cc(C)c(=O)[nH]c4=O)C[C@@H]3O[PH](OCCC#N)(OC(C)[C@H]3O[C@@H](n4ccc(N)nc4=O)C[C@@H]3O[PH](OCCC#N)(OC[C@H]3O[C@@H](n4cc(C)c(=O)[nH]c4=O)C[C@@H]3O[PH](OCCC#N)(OC(C)[C@H]3O[C@@H](n4ccc(N)nc4=O)C[C@@H]3O[PH](OCCC#N)(OC[C@H]3O[C@@H](n4cc(C)c(=O)[nH]c4=O)C[C@@H]3O[PH](OCCC#N)(OC(C)[C@H]3O[C@@H](n4ccc(N)nc4=O)C[C@@H]3O[PH](OCCC#N)(OC[C@H]3O[C@@H](n4cc(C)c(=O)[nH]c4=O)C[C@@H]3O)N(C(C)C)C(C)C)N(C(C)C)C(C)C)N(C(C)C)C(C)C)N(C(C)C)C(C)C)N(C(C)C)C(C)C)N(C(C)C)C(C)C)N(C(C)C)C(C)C)N(C(C)C)C(C)C)N(C(C)C)C(C)C)N(C(C)C)C(C)C)N(C(C)C)C(C)C)N(C(C)C)C(C)C)N(C(C)C)C(C)C)[C@@H](CO)O2)c(=O)[nH]c1=O` (stereo not given in full), the Tm in assay [1] is 23 °C; in assay [2] it was 25 °C; in assay [3], 23 °C; in assay [4], 21 °C.
